This passage reports inhibition of growth and Ki results from ChEMBL document CHEMBL3046448, “Design and syntheses of novel phthalazin-1(2H)-one derivatives as acetohydroxyacid synthase inhibitors” (J Agric Food Chem, 2006).

Assay [1] relates to Chenopodium album. Description: Herbicidal activity against Chenopodium album assessed as growth inhibition at 150 g ai/ha applied as post-emergence treatment under green house conditions measured 15 days post compound treatment. The format is functional. The note with it: 360 h, read-out: GI. The method, boiled down: (§1)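 Post-emergence spray on pot-grown dicot weeds at the two-leaf stage in a greenhouse. Clay soil: pH 6.5, 1.6% organic matter, 37.3% clay, CEC 12.1 cmol/kg. Formulation: 100 g/L DMF/TW-80 emulsified concentrate, water-diluted to 150 g ai/ha. Untreated and DMF solvent controls. Visual inhibition rating at 15 days: ++ >80%, + 50-80%, − <50%.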

In assay [2] the test system is Amaranthus retroflexus. Description: Herbicidal activity against Amaranthus retroflexus assessed as growth inhibition at 150 g ai/ha applied as post-emergence treatment under green house conditions measured 15 days post compound treatment. The format is functional. As to conditions: 360 h, read-out: GI. The method, boiled down: as §1
Assay [3] has as its system Brassica juncea. Description: Herbicidal activity against Brassica juncea assessed as growth inhibition at 150 g ai/ha applied as post-emergence treatment under green house conditions measured 15 days post compound treatment. The format is functional. The note with it: 360 h, read-out: GI. In short, it runs like this: as §1
The subject of assay [4] is Setaria viridis. The experiment in a line: Herbicidal activity against Setaria viridis (green foxtail) assessed as growth inhibition at 150 g ai/ha applied as post-emergence treatment under green house conditions measured 15 days post compound treatment. The format is functional. As to conditions: 360 h, read-out: GI. In short, it runs like this: (§2)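 Monocot weeds grown in pots in a greenhouse and sprayed post-emergence at the one-leaf stage. Clay soil: pH 6.5, 1.6% organic matter, 37.3% clay, CEC 12.1 cmol/kg. Formulation: 100 g/L emulsified concentrate (DMF, TW-80) diluted with water to 150 g ai/ha. Untreated and DMF controls included. Growth inhibition scored visually after 15 days: ++ >80%, + 50-80%, − <50%.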

For assay [5], the system named is Digitaria sanguinalis. Description: Herbicidal activity against Digitaria sanguinalis (hairy crabgrass) assessed as growth inhibition at 150 g ai/ha applied as post-emergence treatment under green house conditions measured 15 days post compound treatment. The format is functional. The note with it: 360 h, read-out: GI. The method, boiled down: as §2
The test system of assay [6] is Amaranthus retroflexus. Description: Herbicidal activity against Amaranthus retroflexus assessed as growth inhibition at 150 g ai/ha applied as pre-emergence treatment 24 hr after weeds seeds sowing under green house conditions measured 15 days post compound treatment. The format is functional. As to conditions: read-out: GI. The method, boiled down: (§3)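 Pre-emergence spray applied 24 h after sowing weeds in pots in a greenhouse. Clay soil: pH 6.5, 1.6% organic matter, 37.3% clay, CEC 12.1 cmol/kg. Formulation: 100 g/L emulsified concentrate (DMF solvent, TW-80 emulsifier) diluted with water to 150 g ai/ha. Untreated and DMF-treated controls. Growth inhibition judged visually at 15 days: ++ >80%, + 50-80%, − <50%.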

Assay [7] relates to Brassica juncea. The experiment in a line: Herbicidal activity against Brassica juncea assessed as growth inhibition at 150 g ai/ha applied as pre-emergence treatment 24 hr after weeds seeds sowing under green house conditions measured 15 days post compound treatment. The format is functional. The note with it: read-out: GI. The method, boiled down:
as §3

Assay [8] concerns Setaria viridis. The experiment in a line: Herbicidal activity against Setaria viridis (green foxtail) assessed as growth inhibition at 150 g ai/ha applied as pre-emergence treatment 24 hr after weeds seeds sowing under green house conditions measured 15 days post compound treatment. The format is functional. The note with it: read-out: GI. The method, boiled down: as §3
The test system of assay [9] is Digitaria sanguinalis. The experiment in a line: Herbicidal activity against Digitaria sanguinalis (hairy crabgrass) assessed as growth inhibition at 150 g ai/ha applied as pre-emergence treatment 24 hr after weeds seeds sowing under green house conditions measured 15 days post compound treatment. As to conditions: read-out: GI. The format is functional. In short, it runs like this: as §3

Assay [10] has as its system Echinochloa crus-galli. The experiment in a line: Herbicidal activity against Echinochloa crus-galli (barnyard grass) assessed as growth inhibition at 150 g ai/ha applied as post-emergence treatment under green house conditions measured 15 days post compound treatment. The format is functional. As to conditions: 360 h, read-out: GI. In short, it runs like this: as §2

In assay [11] the test system is Chenopodium album. Description: Herbicidal activity against Chenopodium album assessed as growth inhibition at 150 g ai/ha applied as pre-emergence treatment 24 hr after weeds seeds sowing under green house conditions measured 15 days post compound treatment. The format is functional. As to conditions: read-out: GI. The method, boiled down: as §3
Assay [12] has as its system Echinochloa crus-galli. Description: Herbicidal activity against Echinochloa crus-galli (barnyard grass) assessed as growth inhibition at 150 g ai/ha applied as pre-emergence treatment 24 hr after weeds seeds sowing under green house conditions measured 15 days post compound treatment. The format is functional. The note with it: read-out: GI. In short, it runs like this:
as §3

Assay [13] concerns the target T1, Acetolactate synthase, chloroplastic (Arabidopsis thaliana, UniProt P17597).
T1 sequence (P17597 whole entry): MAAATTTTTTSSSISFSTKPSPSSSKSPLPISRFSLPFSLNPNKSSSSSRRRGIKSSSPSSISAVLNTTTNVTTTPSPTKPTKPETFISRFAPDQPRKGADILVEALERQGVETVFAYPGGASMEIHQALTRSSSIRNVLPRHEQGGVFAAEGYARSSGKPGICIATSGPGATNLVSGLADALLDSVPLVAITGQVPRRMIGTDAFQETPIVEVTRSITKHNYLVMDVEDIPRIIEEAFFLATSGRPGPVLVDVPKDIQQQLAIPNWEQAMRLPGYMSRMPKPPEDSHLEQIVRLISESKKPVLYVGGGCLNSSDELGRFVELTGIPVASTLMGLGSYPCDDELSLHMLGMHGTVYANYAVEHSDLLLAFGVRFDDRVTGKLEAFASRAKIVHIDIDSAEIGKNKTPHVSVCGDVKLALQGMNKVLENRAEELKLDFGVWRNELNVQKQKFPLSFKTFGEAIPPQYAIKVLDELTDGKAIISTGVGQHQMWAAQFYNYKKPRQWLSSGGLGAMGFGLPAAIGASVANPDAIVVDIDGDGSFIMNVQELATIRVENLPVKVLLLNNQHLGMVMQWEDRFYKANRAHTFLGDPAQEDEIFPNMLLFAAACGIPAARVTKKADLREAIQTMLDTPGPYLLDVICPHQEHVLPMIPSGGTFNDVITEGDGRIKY
The experiment in a line: Inhibition of wild type Arabidopsis thaliana acetohydroxyacid synthase.

Molecules are shown by their SMILES. Bounds are passed on as bounds.

A word on the Ki: it is a measure of affinity in units of concentration, obtained from inhibition or displacement. On to `COc1cc(OC)nc(Oc2cccc3c(C)nn(Cc4cccc(F)c4)c(=O)c23)n1`, for which the inhibition of growth at 150 g/ha in assay [1], in assay [2], in [3], in assay [4], in [5] and in [6] was less than 50% in each case. Also, the inhibition of growth at 150 g/ha in assay [7], in assay [8], in assay [9], in assay [10], in assay [11] and in assay [12] was less than 50% throughout. Further, the inhibitory constant (Ki) in assay [13] worked out at 1400 µM.

As for `CCn1nc(C)c2cccc(Oc3nc(OC)cc(OC)n3)c2c1=O`, the inhibition of growth at 150 g/ha was 50% in assay [1]; more than 80% in assay [2]; less than 50% in [3]; more than 80% in assay [4]; more than 80% in assay [5]; less than 50% in assay [6]. Besides, the inhibition of growth at 150 g/ha in assay [7] is less than 50%; in assay [8] it was less than 50%; in assay [9] it was less than 50%; in assay [10], more than 80%; in assay [11], less than 50%; in assay [12], less than 50%. The compound also showed an inhibition constant Ki in assay [13] of 1680 µM.

In the case of `COc1cc(OC)nc(Oc2cccc3c(C)nn(Cc4cccc(Cl)c4)c(=O)c23)n1`, the inhibition of growth at 150 g/ha was 50% in assay [1]; more than 80% in [2]; 50% in assay [3]; less than 50% in assay [4]; less than 50% in assay [5]; less than 50% in assay [6]. The inhibition of growth at 150 g/ha was less than 50% in assay [7]; less than 50% in [8]; less than 50% in assay [9]; 50% in assay [10]; less than 50% in assay [11]; less than 50% in assay [12]. Besides, in assay [13], the Ki was determined as 216 µM.

Turning to `COc1cc(OC)nc(Oc2cccc3c(C)nn(Cc4c(F)cccc4F)c(=O)c23)n1`, the inhibition of growth at 150 g/ha in assay [1], in assay [2], in assay [3], in [4], in [5] and in assay [6] was less than 50% throughout. Besides, the inhibition of growth at 150 g/ha in [7], in assay [8], in [9], in [10], in assay [11] and in assay [12] was less than 50% each time. In assay [13], this compound registered a Ki of 634 µM.

On to `COc1cc(OC)nc(Oc2cccc3c(C)nn(Cc4cc(C)ccc4[N+](=O)[O-])c(=O)c23)n1`, for which the inhibition of growth at 150 g/ha in assay [1] is 50%; in assay [2], more than 80%; in assay [3], 50%; in [4] it was 50%; in [5], less than 50%; in [6], less than 50%. Further, the inhibition of growth at 150 g/ha in assay [7] is less than 50%; in assay [8], less than 50%; in assay [9], less than 50%; in [10] it was 50%; in assay [11], less than 50%; in assay [12] it was less than 50%. The Ki in assay [13] turned out to be 310 µM.
